From PubChem
CHOP inhibitor = CHOP inhibition in unfolded protein response; inhibition, % at 10 µM; CHO-K1 CHOP-promoter luciferase, tunicamycin-induced, 15-18 h; hit rate 3.8% among 220,000;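 active = compounds that reduced the stress-induced luciferase reporter signal by more than about 70% of percent inhibition, limit read from the data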;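 note: 0% = tunicamycin plus vehicle and 100% = wells without tunicamycin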
UPR XBP1 act = activators of adaptive arm of unfolded protein response (XBP1). activation, % at 20 µM. CHO-XBP1 luciferase reporter, IRE1-XBP1 UPR activation, luminescence; percent of tunicamycin response, DMSO as zero. hit rate 0.33% among 330,000;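 active = versus positive control, 20 µM dose yields 30% or more activation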;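 note: 100% = tunicamycin at 10 µg/mL and 0% = DMSO only wells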
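Material: CHO cell line with stable XBP1 luciferase reporter; schedule: 16-18 h cell attachment at 37 °C, then 6 h compound exposure; signal: glow luminescence from Steady-Glo reagent; medium: serum-containing F12 medium, 10% FBS; benchmarks: tunicamycin 10 µg/mL and vehicle-only wells; read-out: percent activation relative to tunicamycin reference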
TLR4 MyD88 comp = blocks binding of human TLR4 to MyD88 | HeLa CL3-4 TLR4/MyD88 BLA complementation, FRET ratio | inhibition, % at 8.4 µM | O00206+Q99836 | hit rate 0.18% among 200,000; in the data active = inhibition above about 25%;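 note: 0% = vehicle and 100% = reference inhibitor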
NOD2-RIPK2 inh = NOD2-RIPK2 protein interaction inhibition | CHO BLA complementation NOD2-RIPK2, CCF4 ratio | inhibition, % at 4.98 µM | hit rate 0.38% among 360,000; in the data active = inhibition above about 21%;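 note: 0% = vehicle only and 100% = reference blocker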
Target sequence (O43353 whole entry, looked up): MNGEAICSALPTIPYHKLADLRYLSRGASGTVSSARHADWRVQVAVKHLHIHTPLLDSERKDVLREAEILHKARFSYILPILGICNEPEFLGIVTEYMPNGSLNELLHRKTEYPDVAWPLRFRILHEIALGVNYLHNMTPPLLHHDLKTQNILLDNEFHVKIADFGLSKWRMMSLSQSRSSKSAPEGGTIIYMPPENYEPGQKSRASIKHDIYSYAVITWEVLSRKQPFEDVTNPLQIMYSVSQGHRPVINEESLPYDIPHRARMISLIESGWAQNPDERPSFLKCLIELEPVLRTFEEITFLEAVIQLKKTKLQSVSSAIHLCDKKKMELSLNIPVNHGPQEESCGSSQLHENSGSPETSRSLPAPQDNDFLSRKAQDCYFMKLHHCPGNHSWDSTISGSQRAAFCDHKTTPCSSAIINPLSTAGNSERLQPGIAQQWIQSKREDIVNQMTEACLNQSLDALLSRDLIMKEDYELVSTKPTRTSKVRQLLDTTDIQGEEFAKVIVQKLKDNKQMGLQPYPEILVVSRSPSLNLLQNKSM
CHOP UPR activ = activators of apoptotic arm of unfolded protein response (CHOP). AID 449763. hit rate 0.34% among 330,000. activation, % at 10 µM. CHO-CHOP luciferase reporter, UPR activation, luminescence; percent of tunicamycin response over DMSO baseline;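 active = at 10 µM dose, activation of 40% or more, normalized to positive control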;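 note: 100% = tunicamycin at 10 µg/mL and 0% = DMSO alone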
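Dosing – one dose, 10 µM in 0.5% DMSO · System – CHO-CHOP cells, stable luciferase reporter of PERK-eIF2a-CHOP signalling · Input – 500 cells/well · Control set – tunicamycin 10 µg/mL final as positive, DMSO-only wells as negative · Timing – 6 h compound treatment, 37 °C · Measure – % activation vs tunicamycin · Technique – luminescence read with Steady-Glo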
TLR9-MyD88 block = inhibitors of human TLR9-MyD88 binding; Q9NR96+Q99836; CHO BLA complementation TLR9-MyD88, CCF4 FRET ratio; inhibition, % at 4.98 µM; hit rate 0.21% among 340,000; AID 504734;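 active = inhibition above the mean over all tested compounds plus 3 SD, cut at about 21% in these data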;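 note: 0% = DMSO only wells and 100% = clavulanate BLA inhibitor control wells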
The depositor's hits bear a star; · = not tested or not shown. Shown is part of a subset that was picked to be rich in hits.

SMILES | CHOP inhibitor | UPR XBP1 act | TLR4 MyD88 comp | NOD2-RIPK2 inh | CHOP UPR activ | TLR9-MyD88 block
O=C(CSc1ncccn1)NC1CCCC1 | · | · | · | -6 | · | -3
CCCc1ccc(C(O)c2ncc(-c3cccc(C)c3)[nH]2)cc1 (stereo not given) | · | · | · | 4 | · | ·
CCc1ccc(O)c(N=Cc2cccc(C)c2O)c1 | 76* | 1 | 1 | 5 | 2 | -6
Cc1ccc2cc(CN(CCCN(C)C)C(=O)NCc3ccccc3)c(=O)[nH]c2c1C | 74* | -4 | -16 | -3 | -3 | 2
O=C(Nc1cc(S(=O)(=O)Nc2ccc(Cl)cc2)ccc1O)c1ccc(S(=O)(=O)N2CCCCCC2)cc1 | -1 | -3 | 2 | -5 | -1 | 0
Cc1ccc(OCCOC(=O)CCc2nc3ccccc3c(=O)[nH]2)cc1 | 18 | -7 | -3 | -3 | 2 | -2
CNC(=O)/C(C#N)=C/c1ccc(-c2ccccc2[N+](=O)[O-])o1 | 38 | 4 | -6 | 0 | 3 | -5
Cc1cc(S(=O)(=O)N2CCCCCC2)c(Cl)cc1Cl | 80* | 0 | 8 | -5 | -1 | 0
CCOc1cc(Br)c(Br)c(C=Nc2ccc(NC(C)=O)cc2)c1O | 87* | -3 | -5 | 9 | 1 | 10
O=S(=O)(N/N=C\c1cn(-c2ccccc2)nc1-c1ccccc1)c1ccccc1 | 96* | 2 | -1 | 3 | 3 | -10
CCOC(=O)c1ccc(NC(=O)c2nc[nH]c2C(=O)N[C@H](C)c2ccccc2)cc1 | 70* | 3 | · | -11 | 1 | -1
Cc1ccc(NC2=C/C(=N/S(=O)(=O)c3cccs3)c3ccccc3C2=O)cc1 | 98* | -6 | 2 | -11 | -3 | -8
O=C(CCSc1nc(-c2ccco2)cc(C(F)(F)F)n1)N1CCN(c2ccccn2)CC1 | 88* | -5 | 0 | -6 | -4 | -5
Cc1cc(C)nc(NS(=O)(=O)c2ccc(NC(=O)CCC3COc4ccccc4O3)cc2)n1 (stereo not given) | 77* | 0 | 12 | -22 | -4 | -7
NC(=O)c1sc2nc3c(c(-c4cccs4)c2c1N)CCCC3 | 76* | · | -2 | · | · | ·
O=C(Nc1cccc2ccccc12)c1ccc2sc([C@H]3C[C@H](O)[C@@H](CO)O3)nc2c1 | · | · | · | 5 | · | ·
COc1ccc([C@H]2N[C@]3(CCCN(Cc4ccc(F)cc4)C3=O)[C@H]3C(=O)N(Cc4ccccc4)C(=O)[C@@H]23)cc1 | · | · | · | 5 | · | -7
CCSc1nnc(NC(=O)c2nc(S(=O)(=O)Cc3ccc(F)cc3)ncc2Cl)s1 | · | -8 | · | 4 | 25 | 0
C=C(C)COc1ccc2c3c(c(=O)oc2c1OCC(=C)C)CCC3 | 73* | -1 | 6 | -9 | 2 | -2
COc1ccccc1NCC(=O)N/N=C(\C)c1cccs1 | -16 | 0 | 11 | 5 | 3 | 2
O=C(c1ccccc1Oc1ccc(C(F)(F)F)cc1[N+](=O)[O-])N1CCOCC1 | 21 | -2 | -7 | -8 | -3 | 4
COCCN(CCOC)S(=O)(=O)c1ccc(C(=O)Nc2sc3c(c2C(N)=O)CCCCC3)cc1 | 82* | 19 | 7 | -9 | 6 | 0
CCOC(=O)c1cnc2c(OC)cccc2c1N1CCN(c2ccc(OC)cc2)CC1 | 83* | -3 | -3 | 7 | 0 | 2
Cc1ccc2cc3cc(C(=O)N4CCN(Cc5ccccc5)CC4)sc3nc2c1 | 74* | -2 | -6 | 15 | 1 | 2
CCc1nc2c(OCCOc3ccccc3)cccn2c1N(C)C(=O)C1CC1 | · | · | · | -9 | · | ·
SMILES | CHOP inhibitor | UPR XBP1 act | TLR4 MyD88 comp | NOD2-RIPK2 inh | CHOP UPR activ | TLR9-MyD88 block
O=C(COC(=O)c1cc(=O)[nH]c2ccccc12)c1ccc(Br)cc1 | 72* | -2 | · | -5 | 3 | 0
C=CCSc1nc2ccccc2c(=O)n1Cc1ccccc1 | 87* | -1 | -8 | 9 | -4 | 7
CN(C)CCCN1CC(C(=O)O)CC1=O (stereo not given) | 76* | -1 | 2 | 4 | -1 | 1
Nc1c(C(=O)NCc2ccccc2)c2nc3ccccc3nc2n1CCCN1CCOCC1 | 102* | 0 | -22 | 2 | 2 | -15
COc1cc2ccc(NC(C)=O)cc2cc1OC | · | · | · | -9 | · | -4
CCOC(=O)CSc1nc2cc(OCC)ccc2cc1C#N | 93* | 12 | 15 | -1 | 3 | 13
CCCc1nc2c(=O)n(C)c(=O)nc-2n(C)n1 | 104* | · | -11 | 8 | · | -6
O=C(Nc1cc(F)cc(F)c1)c1sc(Cl)nc1-c1ccccc1 | 75* | 0 | -6 | 18 | 2 | 3
CCN1C(=O)[C@H]2[C@@H](c3ccc(OC)cc3)N[C@]3(CCCN(Cc4ccc(C(F)(F)F)cc4)C3=O)[C@H]2C1=O | · | · | · | 0 | · | 1
COc1cccc(-c2ccc(C3=CC(=O)CC(C)(C)C3=O)cc2)c1OC | · | · | · | 0 | · | 7
COc1ccc(OCCN(C)Cc2ccccc2)cc1 | -14 | 3 | -9 | 5 | 2 | 3
CC(=O)/C(=C/N(C)C)C(=O)Nc1ccc(Cl)cc1Cl | 12 | 2 | -10 | 3 | 1 | -1
Cc1ccc2nc(-c3ccco3)c(Cc3cccc(F)c3)n2c1 | · | · | · | -14 | · | ·
CN(C)C(=O)C[C@@H]1C=C[C@@H](NC(=O)C2CCC2)[C@@H](CO)O1 | · | · | · | -10 | · | ·
Clc1ccc(Cc2noc(-c3cccs3)n2)cc1 | 87* | 4 | 7 | 11 | 3 | -1
COc1ccc(NC(=O)c2cc([N+](=O)[O-])ccc2O)cc1 | 75* | -12 | -16 | -3 | -9 | 11
Cc1ccc(NC(=O)c2cc(C)n(-c3cccc(C)c3)c2C)cc1 | 17 | 2 | -11 | -3 | 6 | -1
Oc1ccc(Cl)cc1C1=NNC(c2cc(Br)cc3c2OCOC3)C1 (stereo not given) | 79* | 3 | 12 | -7 | 0 | -6
CCOc1ccc(NC(=O)c2ccncc2)cc1 | 34 | 2 | 4 | -12 | 2 | -7
C#Cc1ccc(NC(=O)C2(C)CCN2C(=O)C2(c3ccccc3)CCCC2)cc1 (stereo not given) | · | · | · | -18 | · | ·
Cc1ccc2nc(C(C)(C)C)c(Cc3ccccc3C(F)(F)F)n2c1 | · | · | · | -1 | · | ·
Nc1ccn([C@@H]2O[C@H](C(=O)NCC(F)(F)F)[C@@H](O)[C@H]2O)c(=O)n1 | · | · | · | -5 | · | ·
Cc1cc(C(=O)COC(=O)C2COc3ccccc3O2)c(C)n1CC1CCCO1 (stereo not given) | 77* | 1 | 3 | -2 | -1 | 5
Cc1ccc(N=CC2=C(O)CC(C)(C)CC2=O)nc1 | 7 | 7 | -15 | -3 | -1 | -12
O=S(=O)(c1ccc(Cl)s1)N1CCN(Cc2ccccc2)CC1 | 81* | -4 | 2 | 1 | -1 | -8
